Reference: ChEMBL document CHEMBL4477194, “Royal Jelly Constituents Increase the Expression of Extracellular Superoxide Dismutase through Histone Acetylation in Monocytic THP-1 Cells” (J Nat Prod, 2016)
The source made the active and inactive calls. No cut-off for these calls is given here.

What was measured:
[1] = system: THP-1; test: Effect on Cu/Zn SOD mRNA expression in human THP1 cells at 1 mM after 24 hrs by RT-PCR method; assay type: functional, cell-based
In short: (§1)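 THP-1 cells (RPMI 1640, 10% heat-inactivated FCS, 37 °C, 5% CO2) were seeded at 2.0 × 10^6 cells/dish and treated for 24 h. Cells were washed with cold PBS and lysed in TRIzol, then analysed by real-time RT-PCR normalized to 18S rRNA. Values are mean ± SD of three independent experiments, with ANOVA and Bonferroni tests.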

[2] = system: THP-1; test: Upregulation of Mn SOD mRNA expression in human THP1 cells at 1 mM after 24 hrs by RT-PCR method; assay type: functional, cell-based; in short: as §1
[3] = species on record: Homo sapiens; test: Upregulation of HDAC1 inhibition/ERK signalling activation-mediated extracellular SOD protein expression in human THP1 cells at 1 mM after 24 hrs by ELISA; assay type: cell-based
In short: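 EC-SOD protein content was measured by ELISA in THP-1 cells after 24 h treatment, with cells collected in PBS. Cells were cultured in RPMI 1640 with 10% heat-inactivated FCS at 37 °C and 5% CO2. Values are mean ± SD of three independent experiments, compared against untreated cells.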

[4] = species on record: Homo sapiens; test: Upregulation of HDAC1 inhibition/ERK signalling activation-mediated extracellular SOD mRNA expression in human THP1 cells at 1 mM after 24 hrs by RT-PCR method; assay type: cell-based; in short: as §1
[5] = molecular target: Histone deacetylase 1 (Homo sapiens) (UniProt Q13547); test: Inhibition of HDAC1 in human THP1 cells assessed as increase in histone H4 acetylation level at 1 mM after 12 hrs by Western blot analysis relative to control; assay type: cell-based
Histone deacetylase 1 (Homo sapiens), sequence (Q13547 whole entry, the tested form may be a part): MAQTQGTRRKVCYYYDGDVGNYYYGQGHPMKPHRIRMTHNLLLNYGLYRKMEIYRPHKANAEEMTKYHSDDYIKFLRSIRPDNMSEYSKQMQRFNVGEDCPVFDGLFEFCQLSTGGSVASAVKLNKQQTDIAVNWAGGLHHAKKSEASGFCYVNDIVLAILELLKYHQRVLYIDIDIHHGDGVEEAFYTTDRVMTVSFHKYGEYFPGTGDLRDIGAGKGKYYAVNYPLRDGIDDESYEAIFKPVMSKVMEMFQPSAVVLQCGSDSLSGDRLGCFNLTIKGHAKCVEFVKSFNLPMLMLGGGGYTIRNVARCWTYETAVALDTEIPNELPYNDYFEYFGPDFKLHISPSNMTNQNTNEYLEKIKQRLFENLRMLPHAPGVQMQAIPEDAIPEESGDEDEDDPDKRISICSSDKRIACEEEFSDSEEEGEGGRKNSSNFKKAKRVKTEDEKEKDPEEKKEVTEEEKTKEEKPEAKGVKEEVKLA
In short: (§2)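 After 12 h treatment, THP-1 whole-cell extracts (20 μg protein) were run on 12% SDS-PAGE and transferred to PVDF. Membranes were blocked with 1% BSA in PBS and probed with anti-acetyl histone H3 or H4 primary antibodies (1:1000), then a biotin-conjugated secondary antibody (1:1000). Histone loading was checked by Coomassie staining.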

[6] = molecular target: Histone deacetylase 1 (Homo sapiens) (UniProt Q13547); test: Inhibition of HDAC1 in human THP1 cells assessed as increase in histone H3 acetylation level at 1 mM after 12 hrs by Western blot analysis relative to control; assay type: cell-based; in short: as §2
[7] = molecular target: Histone deacetylase 1 (Homo sapiens) (UniProt Q13547); test: Upregulation of HDAC1 inhibition-mediated histone H4 acetylation-induced extracellular SOD expression in human THP1 cells at 1 mM after 12 hrs by chromatin immunoprecipitation method; assay type: cell-based
In short: (§3)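 THP-1 cells (5 × 10^6) treated 12 h, at 1 mM or 100 μM per line. Cross-linked with formaldehyde 5 min at room temperature and chromatin sonicated to 150–800 bp. Immunoprecipitated overnight on protein G beads and washed in RIPA I/II and TE. Eluted with RNase A and proteinase K. EC-SOD promoter binding expressed as % of input.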

[8] = molecular target: Histone deacetylase 1 (Homo sapiens) (UniProt Q13547); test: Upregulation of HDAC1 inhibition-mediated histone H3 acetylation-induced extracellular SOD expression in human THP1 cells at 1 mM after 12 hrs by chromatin immunoprecipitation method; assay type: cell-based; in short: as §3
[9] = system: THP-1; test: Effect on HDAC1 mRNA expression in human THP1 cells at 1 mM after 24 hrs by RT-PCR method; assay type: functional, cell-based
In short: (§4)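 THP-1 cells in RPMI 1640 with 10% heat-inactivated FCS, 37 °C, 5% CO2. Seeded 2.0 × 10^6 cells per 3.5 cm dish and treated 24 h, at 1 mM for the 1 mM lines and 100 μM for the 100 μM lines. RNA extracted in TRIzol, then real-time RT-PCR normalized to 18S rRNA. Means ± SD of three independent experiments; ANOVA with Bonferroni post hoc.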

[10] = system: THP-1; test: Effect on HDAC2 mRNA expression in human THP1 cells at 1 mM after 24 hrs by RT-PCR method; assay type: functional, cell-based; in short: as §4
[11] = system: THP-1; test: Effect on HDAC3 mRNA expression in human THP1 cells at 1 mM after 24 hrs by RT-PCR method; assay type: functional, cell-based; in short: as §4
[12] = system: THP-1; test: Effect on HDAC8 mRNA expression in human THP1 cells at 1 mM after 24 hrs by RT-PCR method; assay type: functional, cell-based; in short: as §4
[13] = system: THP-1; test: Effect on HDAC4 mRNA expression in human THP1 cells at 1 mM after 24 hrs by RT-PCR method; assay type: functional, cell-based; in short: as §4
[14] = system: THP-1; test: Effect on HDAC5 mRNA expression in human THP1 cells at 1 mM after 24 hrs by RT-PCR method; assay type: functional, cell-based; in short: as §4
[15] = system: THP-1; test: Effect on HDAC6 mRNA expression in human THP1 cells at 1 mM after 24 hrs by RT-PCR method; assay type: functional, cell-based; in short: as §4
[16] = system: THP-1; test: Effect on HDAC7 mRNA expression in human THP1 cells at 1 mM after 24 hrs by RT-PCR method; assay type: functional, cell-based; in short: as §4
[17] = system: THP-1; test: Effect on HDAC9 mRNA expression in human THP1 cells at 1 mM after 24 hrs by RT-PCR method; assay type: functional, cell-based; in short: as §4
[18] = system: THP-1; test: Effect on HDAC10 mRNA expression in human THP1 cells at 1 mM after 24 hrs by RT-PCR method; assay type: functional, cell-based; in short: as §4
[19] = molecular target: Histone deacetylase (Homo sapiens) (UniProt Q13547+O15379+Q9UBN7+Q92769+Q9UQL6+Q8WUI4+Q9BY41+Q96DB2+P56524+Q9UKV0+Q969S8); test: Inhibition of HDAC activity in human THP1 cells at 1 mM preincubated for 1 hr followed by substrate addition measured after 2 hrs by fluorescence assay relative to control; assay type: cell-based
In short: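 This is a cell-based HDAC assay. THP-1 cells at 5.0 × 10^4 cells/well were treated for 1 h, then HDAC substrate was added for 2 h at 37 °C. Lysis/developer solution followed for 15 min at 37 °C. Fluorescence was read at ex 365 nm / em 410–460 nm and compared with untreated cells; mean ± SD, n = 3 independent experiments.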

[20] = molecular target: Histone deacetylase 1 (Homo sapiens) (UniProt Q13547); test: Inhibition of recombinant HDAC1 catalytic domain (unknown origin) using HDAC substrate at 1 mM preincubated for 1 hr followed by substrate addition measured after 30 mins by fluorescence assay relative to control
In short: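 Recombinant HDAC1 was mixed with compound in assay buffer, and the reaction was started with HDAC substrate for 30 min at 37 °C in the dark. Developer was then added for 15 min at room temperature. Fluorescence was read at ex 365 nm / em 410–460 nm and compared with untreated control; mean ± SD of three independent experiments.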

Row | SMILES | Activity [1] | Activity [2] | Activity [3] | Activity [4] | fold change (FC) [5] | fold change (FC) [6] | Activity [7] | Activity [8] | Activity [9] | Activity [10] | Activity [11] | Activity [12] | Activity [13] | Activity [14] | Activity [15] | Activity [16] | Activity [17] | Activity [18] | inhibition [19] | inhibition [20]
1 | O=C(O)CCCCCCCCC(=O)O | inactive | Active | Active | Active | 2.24 | 1.24 | Active | inactive | inactive | inactive | inactive | inactive | inactive | inactive | inactive | inactive | inactive | inactive | 20% | 50%
2 | O=C(O)CCCCCCCCCO | inactive | inactive | Active | Active | 2.45 | 1.33 | Active | inactive | inactive | inactive | inactive | inactive | inactive | inactive | inactive | inactive | inactive | inactive | 20% | 50%
